From PubChem BioAssay
PME-1 primary: blocks human protein phosphatase methylesterase 1. 320,000 compounds, 0.53% hits. inhibition, % at 5.9 µM. recombinant PME-1, FP-Rh probe fluorescence polarization. AID 2130. Q9Y570;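 active means inhibition above the campaign mean of all compounds plus 3 SD, cut at about 26% in these data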;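 further: competitive labeling of PME-1 active site by serine hydrolase directed probe; inhibitors block probe labeling so polarization falls and inhibition rises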
PAD4 FP inh: PAD4 (human) enzyme inhibition; Q9UM07; recombinant PAD4, RCA probe fluorescence polarization; inhibition, % at 6.36 µM; 330,000 compounds, 0.41% hits;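 active means percent inhibition above a cutoff equal to the mean of all tested compounds plus 3 SD, cut at about 15% in these data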
LYPLA2 counter: counter-screen for PME1 inhibitors: inhibitors of human LYPLA2. recombinant LYPLA2, FP-Rh probe fluorescence polarization. inhibition, % at 5.9 µM. 320,000 compounds, 0.38% hits;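 active means inhibition above the screen-wide mean plus 3 SD, limit set per campaign, cut at about 26% in these data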
Target sequence (O95372 whole entry, looked up): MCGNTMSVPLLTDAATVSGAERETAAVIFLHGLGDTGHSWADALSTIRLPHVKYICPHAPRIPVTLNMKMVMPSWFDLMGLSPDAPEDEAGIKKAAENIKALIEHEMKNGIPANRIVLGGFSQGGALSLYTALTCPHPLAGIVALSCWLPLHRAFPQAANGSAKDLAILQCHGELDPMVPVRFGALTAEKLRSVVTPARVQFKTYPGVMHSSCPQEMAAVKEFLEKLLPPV
Fam108B inh: counter-screen for RBBP9 inhibitors: inhibitors of mouse Fam108B | recombinant Fam108B, FP-Rh probe fluorescence polarization | inhibition, % at 9.51 µM | 300,000 compounds, 0.33% hits | AID 1947;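 active means inhibition above the screen mean inhibition plus 3 SD, computed separately per campaign, cut at about 18% in these data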;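 further: inhibitors lower polarization as less probe binds the enzyme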
LYPLA1 counter: counter-screen for PME1 inhibitors: inhibitors of human LYPLA1; O75608; recombinant LYPLA1, FP-Rh probe fluorescence polarization; inhibition, % at 5.9 µM; 320,000 compounds, 0.16% hits; AID 2174;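 active means inhibition above the mean of all tested compounds plus 3 SD, set per campaign, cut at about 14% in these data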;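 further: inhibitors block serine hydrolase probe labeling of LYPLA1 so polarization falls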
Target sequence (O75608 whole entry, looked up): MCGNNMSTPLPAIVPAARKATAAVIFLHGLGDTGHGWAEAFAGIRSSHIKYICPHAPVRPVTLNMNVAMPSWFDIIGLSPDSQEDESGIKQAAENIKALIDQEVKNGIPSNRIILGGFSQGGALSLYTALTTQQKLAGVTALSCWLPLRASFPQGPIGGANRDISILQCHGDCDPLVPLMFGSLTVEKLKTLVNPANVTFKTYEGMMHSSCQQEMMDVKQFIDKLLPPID
RBBP9 inh: blocks human serine hydrolase RBBP9 | inhibition, % at 7.94 µM | 220,000 compounds, 0.2% hits | recombinant RBBP9, FP-Rh probe fluorescence polarization | O75884 | AID 1515;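 active means inhibition above the campaign mean of all tested compounds plus 3 SD, cut at about 14% in these data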
Target sequence (O75884 whole entry, looked up): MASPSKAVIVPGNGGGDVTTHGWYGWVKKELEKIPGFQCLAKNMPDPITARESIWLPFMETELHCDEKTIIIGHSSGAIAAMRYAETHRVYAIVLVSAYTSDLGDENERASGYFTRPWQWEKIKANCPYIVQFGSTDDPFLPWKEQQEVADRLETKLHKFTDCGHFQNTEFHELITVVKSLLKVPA
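System: RBBP9 protein / Buffer or medium: Tris/NaCl buffer pH 8.0 with 0.1% Pluronic / Probe or stimulus: Serine-hydrolase probe FP-Rh, 375 nM pre-mixing / Dosing: 7.94 µM single dose, 0.794% DMSO / Times: enzyme-compound preincubation 30 min, then probe labeling 45 min, 25 °C / Technique: fluorescence polarization (mP), excitation 525 nm, emission 598 nm / Replication: singlicate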
Numbers stand for hits. Sampled rows, rich in hits. Any-hit rate of the full collection: about 1.3%.

How did N#Cc1cc2ccccc2nc1SCC(=O)Nc1ccccc1N1CCOCC1 do in these assays?
PME-1 primary: 30; PAD4 FP inh: inactive; LYPLA2 counter: inactive; Fam108B inh: inactive; LYPLA1 counter: inactive; RBBP9 inh: inactive

Results for CN(C)c1nc(N/N=C/c2c[nH]c3ccccc23)nc(N2CCOCC2)n1 ?
PME-1 primary: inactive; PAD4 FP inh: inactive; LYPLA2 counter: inactive; Fam108B inh: inactive; LYPLA1 counter: inactive; RBBP9 inh: inactive

How did COc1ccc(Nc2nc(NN)nc(C)c2[N+](=O)[O-])cc1 do in these assays?
PME-1 primary: 28.6; PAD4 FP inh: inactive; LYPLA2 counter: inactive; Fam108B inh: inactive; LYPLA1 counter: inactive; RBBP9 inh: inactive

How did O=c1oc(-c2ccc(Br)cc2)nc2ccccc12 do in these assays?
PME-1 primary: inactive; PAD4 FP inh: inactive; LYPLA2 counter: inactive; Fam108B inh: inactive; LYPLA1 counter: inactive

Results for O=C(CCC1CCCC1)NNC(=O)c1ccc(F)cc1 ?
PME-1 primary: inactive; PAD4 FP inh: inactive; LYPLA2 counter: inactive; LYPLA1 counter: inactive

What do the screens show for `Cc1ccc(S(=O)(=O)N2C[C@@H]3[C@H]4CC[C@H](C4)[C@@H]3[C@@H](C)[C@H]2C#N)cc1`?
PAD4 FP inh: inactive

What do the screens show for `Cc1cccc(N2CCN(C(=O)Cc3ccc(-n4c(=O)[nH]c5ccsc5c4=O)cc3)CC2C)c1` (configuration not stated)?
PME-1 primary: inactive; PAD4 FP inh: inactive; LYPLA2 counter: inactive; Fam108B inh: inactive; LYPLA1 counter: inactive; RBBP9 inh: inactive

Results for CCOC(=O)c1ccc(NC(=O)Nc2ccc3c4c(cccc24)C(=O)N3CC)cc1 ?
PME-1 primary: 27.7; PAD4 FP inh: inactive; LYPLA2 counter: inactive; Fam108B inh: inactive; LYPLA1 counter: inactive; RBBP9 inh: inactive

What do the screens show for `CCC(=O)NC(c1cccs1)c1cc([N+](=O)[O-])c2cccnc2c1O` (configuration not stated)?
PME-1 primary: 27.2; PAD4 FP inh: inactive; LYPLA2 counter: inactive; Fam108B inh: inactive; LYPLA1 counter: inactive; RBBP9 inh: inactive

How did COc1ccc(S(=O)(=O)N2CCCCCC2)cc1C(=O)NCCOc1ccc(C)cc1 do in these assays?
PME-1 primary: 28.0; PAD4 FP inh: inactive; LYPLA2 counter: inactive; Fam108B inh: inactive; LYPLA1 counter: inactive

How did CC1CCN(S(=O)(=O)c2ccc3nc(-c4ccccn4)cc(C(=O)NCCN(C)Cc4ccccc4)c3c2)CC1 do in these assays?
RBBP9 inh: inactive

What do the screens show for `O=c1c2ccccc2sn1-c1ccc(S(=O)(=O)N2CCCC2)cc1`?
PME-1 primary: inactive; PAD4 FP inh: 22.7; LYPLA2 counter: inactive; Fam108B inh: inactive; LYPLA1 counter: inactive; RBBP9 inh: inactive

How did CCOc1cc2c3c(c1)C(C)=CC(C)(C)N3C(=O)C2=O do in these assays?
PME-1 primary: inactive; PAD4 FP inh: inactive; LYPLA2 counter: inactive; Fam108B inh: inactive; LYPLA1 counter: inactive; RBBP9 inh: inactive

Results for CCn1cc(C(=O)NCCCN2CC(C)CC(C)C2)c(=O)c2cc(S(=O)(=O)N(C)C3CCCCC3)ccc21 (configuration not stated) ?
PME-1 primary: 33.3; PAD4 FP inh: inactive; LYPLA2 counter: inactive; Fam108B inh: inactive; LYPLA1 counter: inactive

How did O=[N+]([O-])c1ccccc1NC(=S)N/N=C/c1ccc(O)c(O)c1 do in these assays?
PME-1 primary: 27.5; PAD4 FP inh: inactive; LYPLA2 counter: inactive; Fam108B inh: inactive; LYPLA1 counter: inactive; RBBP9 inh: inactive

How did COC(=O)c1cccc(C#CC(NP(=O)(c2ccccc2)c2ccccc2)c2ccccc2)c1 (configuration not stated) do in these assays?
PME-1 primary: 31.4; PAD4 FP inh: inactive; LYPLA2 counter: inactive; Fam108B inh: inactive; LYPLA1 counter: inactive

How did O=C1CCCc2c1[nH]c1ccccc21 do in these assays?
PME-1 primary: inactive; PAD4 FP inh: inactive; LYPLA2 counter: inactive; Fam108B inh: inactive; LYPLA1 counter: inactive; RBBP9 inh: inactive

How did COc1ccc(C(=O)c2sc3nc(-c4ccccc4)ccc3c2N)cc1 do in these assays?
PME-1 primary: 34.7; PAD4 FP inh: inactive; LYPLA2 counter: inactive; Fam108B inh: inactive; LYPLA1 counter: inactive; RBBP9 inh: inactive

How did Cc1cc(-c2nnc(SCC(=O)Nc3nc(-c4ccc(Cl)cc4)cs3)o2)no1 do in these assays?
PME-1 primary: 27.9; PAD4 FP inh: inactive; LYPLA2 counter: inactive; Fam108B inh: inactive; LYPLA1 counter: inactive; RBBP9 inh: inactive

What do the screens show for `CCOC(=O)N1CCC(NC(=O)c2ccc3c(Cl)c4c(nc3c2)CCCC4)CC1`?
PME-1 primary: inactive; PAD4 FP inh: inactive; LYPLA2 counter: inactive; Fam108B inh: inactive; LYPLA1 counter: inactive; RBBP9 inh: 21.8

Results for CCOC(=O)c1sc(N)c(C(=O)Nc2ccccc2OC)c1C ?
PME-1 primary: 28.8; PAD4 FP inh: inactive; LYPLA2 counter: inactive; Fam108B inh: inactive; LYPLA1 counter: inactive; RBBP9 inh: inactive

How did CCN(CC)c1ccc(N)cc1 do in these assays?
PME-1 primary: inactive; PAD4 FP inh: inactive; LYPLA2 counter: inactive; LYPLA1 counter: inactive

Results for CCCOc1ccc([C@@H]2C3CN(C(=O)OCC)CC=C3C(C#N)=C(N)C2(C#N)C#N)cc1OC (some centres not stated) ?
PME-1 primary: 47.8; PAD4 FP inh: inactive; LYPLA2 counter: inactive; Fam108B inh: inactive; LYPLA1 counter: inactive; RBBP9 inh: inactive

How did c1ccc2c(c1)OCCc1c-2[nH]c2ccccc12 do in these assays?
PME-1 primary: 33; PAD4 FP inh: inactive; LYPLA2 counter: inactive; Fam108B inh: inactive; LYPLA1 counter: inactive

Results for Cc1ccc(CNC(=O)/C(C#N)=C\c2ccc(N(C)C)cc2)cc1 ?
PME-1 primary: 26.8; PAD4 FP inh: inactive; LYPLA2 counter: inactive; Fam108B inh: inactive; LYPLA1 counter: inactive; RBBP9 inh: inactive

Results for CCC(C)[C@H]1COCCS(=O)(=O)N1Cc1ccc(Cl)cc1Cl (some centres not stated) ?
PME-1 primary: inactive; PAD4 FP inh: inactive; LYPLA2 counter: inactive; Fam108B inh: inactive; LYPLA1 counter: inactive

How did CCOc1cccc(CNc2ccc(O)cc2)c1OCc1ccccc1Cl do in these assays?
PME-1 primary: 33.7; PAD4 FP inh: inactive; LYPLA2 counter: inactive; Fam108B inh: inactive; LYPLA1 counter: inactive; RBBP9 inh: inactive

What do the screens show for `CN1CCCN(S(=O)(=O)c2ccc(O)c(C(=O)O)c2)CC1`?
PME-1 primary: inactive; PAD4 FP inh: inactive; LYPLA2 counter: inactive; Fam108B inh: inactive; LYPLA1 counter: inactive

How did Oc1c(Cl)cc(Cl)cc1Sc1cc(Cl)cc(Cl)c1O do in these assays?
PME-1 primary: 41.6; PAD4 FP inh: inactive; LYPLA2 counter: inactive; Fam108B inh: 44.1; LYPLA1 counter: inactive; RBBP9 inh: inactive
